Results as given in ChEMBL document CHEMBL4038284, “Synthesis of novel quinoline-based 4,5-dihydro-1H-pyrazoles as potential anticancer, antifungal, antibacterial and antiprotozoal agents” (Eur J Med Chem, 2017).
In brackets after ≈: the same amount, converted by molar mass. Activity calls are given as the source filed them. No cut-off for these calls is given here.

What was measured:
CCRF-CEM = experiment: Growth inhibition of human CCRF-CEM cells at 10 uM incubated for 48 hrs by sulforhodamine B assay; type: functional, cell-based
How it was run: (§1)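 NCI 60-cell-line screen at a single 10 µM dose. Cells in RPMI-1640 with 5% FBS and 2 mM L-glutamine, pre-incubated 24 h, then treated for 48 h at 37 °C. TCA fixation, sulforhodamine B staining, absorbance at 515 nm. Percentage growth calculated against time-zero and untreated controls.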

RPMI-8226 = experiment: Growth inhibition of human RPMI8226 cells at 10 uM incubated for 48 hrs by sulforhodamine B assay; type: functional, cell-based
How it was run: (§2)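 NCI 60-line panel, single 10 μM dose. Cells were grown in RPMI-1640 with 5% FBS and 2 mM L-glutamine and pre-incubated 24 h before compound addition (DMSO stock). Exposure was 48 h at 37 °C, 5% CO2. Cells were fixed with cold TCA (10% final), stained with 0.4% SRB, bound dye dissolved in 10 mM Tris base, A515 read. Growth was taken relative to time-zero and untreated control plates.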

HOP-92 = experiment: Growth inhibition of human HOP92 cells at 10 uM incubated for 48 hrs by sulforhodamine B assay; type: functional, cell-based; how it was run: as §2
NCI-H226 = experiment: Growth inhibition of human NCI-H226 cells at 10 uM incubated for 48 hrs by sulforhodamine B assay; type: functional, cell-based; how it was run: as §2
NCI-H23 = experiment: Growth inhibition of human NCI-H23 cells at 10 uM incubated for 48 hrs by sulforhodamine B assay; type: functional, cell-based; how it was run: as §2
SW-620 = experiment: Growth inhibition of human SW620 cells at 10 uM incubated for 48 hrs by sulforhodamine B assay; type: functional, cell-based
How it was run: (§3)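 NCI-60 single-dose screen at 10 µM for 48 h. Cells were grown in RPMI-1640 with 5% FBS and 2 mM L-glutamine and preincubated 24 h before compound. Time-zero plates were TCA-fixed at compound addition. After exposure, cells were TCA-fixed, stained with SRB and read at 515 nm. Percentage growth was calculated against time-zero and untreated-control absorbances.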

SF-268 = experiment: Growth inhibition of human SF268 cells at 10 uM incubated for 48 hrs by sulforhodamine B assay; type: functional, cell-based; how it was run: as §2
SF-295 = experiment: Growth inhibition of human SF295 cells at 10 uM incubated for 48 hrs by sulforhodamine B assay; type: functional, cell-based; how it was run: as §2
SNB-19 = experiment: Growth inhibition of human SNB19 cells at 10 uM incubated for 48 hrs by sulforhodamine B assay; type: functional, cell-based; how it was run: as §3
SNB-75 = experiment: Growth inhibition of human SNB75 cells at 10 uM incubated for 48 hrs by sulforhodamine B assay; type: functional, cell-based; how it was run: as §3
LOX IMVI = experiment: Growth inhibition of human LOXIMVI cells at 10 uM incubated for 48 hrs by sulforhodamine B assay; type: functional, cell-based; how it was run: as §2
Malme-3M = experiment: Growth inhibition of human MALME-3M cells at 10 uM incubated for 48 hrs by sulforhodamine B assay; type: functional, cell-based; how it was run: as §2
M14 = experiment: Growth inhibition of human M14 cells at 10 uM incubated for 48 hrs by sulforhodamine B assay; type: functional, cell-based; how it was run: as §2
MDA-MB-435 = experiment: Growth inhibition of human MDA-MB-435 cells at 10 uM incubated for 48 hrs by sulforhodamine B assay; type: functional, cell-based; how it was run: as §2
OVCAR-5 = experiment: Growth inhibition of human OVCAR5 cells at 10 uM incubated for 48 hrs by sulforhodamine B assay; type: functional, cell-based; how it was run: as §2
NCI/ADR-RES = experiment: Growth inhibition of human NCI/ADR-RES cells at 10 uM incubated for 48 hrs by sulforhodamine B assay; type: functional, cell-based; how it was run: as §2
SK-OV-3 = experiment: Growth inhibition of human SKOV3 cells at 10 uM incubated for 48 hrs by sulforhodamine B assay; type: functional, cell-based; how it was run: as §3
A498 = experiment: Growth inhibition of human A498 cells at 10 uM incubated for 48 hrs by sulforhodamine B assay; type: functional, cell-based; how it was run: as §1
SN12C = experiment: Growth inhibition of human SN12C cells at 10 uM incubated for 48 hrs by sulforhodamine B assay; type: functional, cell-based; how it was run: as §3
PC-3 = experiment: Growth inhibition of human PC3 cells at 10 uM incubated for 48 hrs by sulforhodamine B assay; type: functional, cell-based; how it was run: as §2
DU-145 = experiment: Growth inhibition of human DU145 cells at 10 uM incubated for 48 hrs by sulforhodamine B assay; type: functional, cell-based; how it was run: as §1
MCF7 = experiment: Growth inhibition of human MCF7 cells at 10 uM incubated for 48 hrs by sulforhodamine B assay; type: functional, cell-based; how it was run: as §2
T47D = experiment: Growth inhibition of human T47D cells at 10 uM incubated for 48 hrs by sulforhodamine B assay; type: functional, cell-based; how it was run: as §3
Candida albicans [1] = experiment: Antifungal activity against Candida albicans ATCC 10231 incubated for 48 hrs under dark condition by broth microdilution method; type: functional; details: ATCC 10231, 48 h
How it was run: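 CLSI M27-A3 broth microdilution in RPMI-1640, DMSO ≤1%, compounds at 250-0.98 µg/mL final. Inoculum 1-5 × 10^3 CFU/mL. Incubated 48 h at 30 °C in a moist dark chamber, read at OD405. MIC80 and MIC50 taken from % inhibition dose-response curves (mean ± SEM, triplicate). Amphotericin B was the positive control.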

Candida albicans [2] = experiment: Growth inhibition of Candida albicans ATCC 10231 at 31.25 ug/ml incubated for 48 hrs under dark condition by broth microdilution method relative to control; type: functional; details: ATCC 10231, 48 h, read-out: GI
How it was run: (§4)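 CLSI M27-A3 broth microdilution in RPMI-1640, DMSO ≤1%. Inoculum 1-5 × 10^3 CFU/mL. Incubated 48 h at 30 °C, dark. % inhibition = 100 − (OD405 test − sterility control)/(OD405 growth control − sterility control), with growth and sterility control wells. Triplicate.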

Candida albicans [3] = experiment: Growth inhibition of Candida albicans ATCC 10231 at 15.62 ug/ml incubated for 48 hrs under dark condition by broth microdilution method relative to control; type: functional; details: ATCC 10231, 48 h, read-out: GI; how it was run: as §4
Cryptococcus neoformans [4] = experiment: Growth inhibition of Cryptococcus neoformans ATCC 32264 at 62.5 ug/ml incubated for 48 hrs under dark condition by broth microdilution method relative to control; type: functional; details: ATCC 32264, 48 h, read-out: GI; how it was run: as §4
Cryptococcus neoformans [5] = experiment: Growth inhibition of Cryptococcus neoformans ATCC 32264 at 31.25 ug/ml incubated for 48 hrs under dark condition by broth microdilution method relative to control; type: functional; details: ATCC 32264, 48 h, read-out: GI; how it was run: as §4
Staphylococcus aureus [6] = experiment: Antibacterial activity against methicillin-sensitive Staphylococcus aureus ATCC 25923 after 24 hrs by resazurin dye based microdilution assay; type: functional; details: ATCC 25923, 24 h
How it was run: (§5)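 MIC taken as the lowest concentration giving visible inhibition and/or by resazurin (1 mg/mL). Gentamicin was the control. Run in duplicate, repeated at least three times.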

Staphylococcus aureus [7] = experiment: Antibacterial activity against vancomycin-intermediate Staphylococcus aureus after 24 hrs by resazurin dye based microdilution assay; type: functional; how it was run: as §5
Escherichia coli = experiment: Antibacterial activity against Escherichia coli ATCC 25922 after 24 hrs by resazurin dye based microdilution assay; type: functional; details: ATCC 25922, 24 h; how it was run: as §5
Pseudomonas aeruginosa = experiment: Antibacterial activity against Pseudomonas aeruginosa ATCC 27853 after 24 hrs by resazurin dye based microdilution assay; type: functional; details: ATCC 27853, 24 h; how it was run: as §5

| SMILES | growth inhibition (GI) (CCRF-CEM) | growth inhibition (GI) (RPMI-8226) | growth inhibition (GI) (HOP-92) | growth inhibition (GI) (NCI-H226) | growth inhibition (GI) (NCI-H23) | growth inhibition (GI) (SW-620) | growth inhibition (GI) (SF-268) | growth inhibition (GI) (SF-295) | growth inhibition (GI) (SNB-19) | growth inhibition (GI) (SNB-75) | MIC50 (Candida albicans [1]) | MIC80 (Candida albicans [1]) | inhibition of growth at 31.25 µg/mL (Candida albicans [2]) | inhibition of growth at 15.62 µg/mL (Candida albicans [3]) | inhibition of growth at 62.5 µg/mL (Cryptococcus neoformans [4]) | inhibition of growth at 31.25 µg/mL (Cryptococcus neoformans [5]) | MIC (Staphylococcus aureus [6]) | MIC (Staphylococcus aureus [7]) | MIC (Escherichia coli) | MIC (Pseudomonas aeruginosa) | further results |
| --- | --- | --- | --- | --- | --- | --- | --- | --- | --- | --- | --- | --- | --- | --- | --- | --- | --- | --- | --- | --- | --- |
| COc1ccc(C2=NN(C=O)C(c3cccc(Nc4ccnc5cc(Cl)ccc45)c3)C2)cc1 (centres undefined) | Active | Active | Active | Active | Active | Active | Active | Active | Active | Active | ≥ 250 mg/L | ≥ 250 mg/L | 14.7% | 12.9% | 43.5% | 29.1% | > 1000 mg/L | > 1000 mg/L | > 1000 mg/L | > 1000 mg/L | growth inhibition (GI) (LOX IMVI): Active; growth inhibition (GI) (Malme-3M): Active; growth inhibition (GI) (M14): Active; growth inhibition (GI) (MDA-MB-435): Active; growth inhibition (GI) (OVCAR-5): Active; growth inhibition (GI) (NCI/ADR-RES): Active; growth inhibition (GI) (SK-OV-3): Active; growth inhibition (GI) (A498): Active; growth inhibition (GI) (SN12C): Active; growth inhibition (GI) (PC-3): Active; growth inhibition (GI) (DU-145): Active; growth inhibition (GI) (MCF7): Active; growth inhibition (GI) (T47D): Active |
| COc1ccc(C(=O)/C=C/c2cccc(Nc3ccnc4cc(Cl)ccc34)c2)cc1 | Active | Active | Active | Active | Active | Active | Active | Active | Active | Active | 250 mg/L (≈ 603 µM) | ≥ 250 mg/L | 26.9% | 26.8% | 13.9% | 7.31% | > 1000 mg/L | > 1000 mg/L | > 1000 mg/L | > 1000 mg/L | growth inhibition (GI) (LOX IMVI): Active; growth inhibition (GI) (Malme-3M): Active; growth inhibition (GI) (M14): Active; growth inhibition (GI) (MDA-MB-435): Active; growth inhibition (GI) (OVCAR-5): Active; growth inhibition (GI) (NCI/ADR-RES): Active; growth inhibition (GI) (SK-OV-3): Active; growth inhibition (GI) (A498): Active; growth inhibition (GI) (SN12C): Active; growth inhibition (GI) (PC-3): Active; growth inhibition (GI) (DU-145): Active; growth inhibition (GI) (MCF7): Active; growth inhibition (GI) (T47D): Active |
| O=Cc1cccc(Nc2ccnc3cc(Cl)ccc23)c1 | – | – | – | – | – | – | – | – | – | – | 250 mg/L (≈ 884 µM) | ≥ 250 mg/L | 10.6% | 10.8% | 19.6% | 14.3% | 62.5 mg/L (≈ 221 µM) | 125 mg/L (≈ 442 µM) | 62.5 mg/L (≈ 221 µM) | > 1000 mg/L | – |
| O=CN1N=C(c2ccc(Cl)cc2)CC1c1cccc(Nc2ccnc3cc(Cl)ccc23)c1 (centres undefined) | Active | Active | Active | Active | Active | Active | Active | Active | Active | Active | 250 mg/L (≈ 542 µM) | ≥ 250 mg/L | 24.5% | 22.7% | 59.7% | 55.7% | > 1000 mg/L | > 1000 mg/L | > 1000 mg/L | > 1000 mg/L | growth inhibition (GI) (LOX IMVI): Active; growth inhibition (GI) (Malme-3M): Active; growth inhibition (GI) (M14): Active; growth inhibition (GI) (MDA-MB-435): Active; growth inhibition (GI) (OVCAR-5): Active; growth inhibition (GI) (NCI/ADR-RES): Active; growth inhibition (GI) (SK-OV-3): Active; growth inhibition (GI) (A498): Active; growth inhibition (GI) (SN12C): Active; growth inhibition (GI) (PC-3): Active; growth inhibition (GI) (DU-145): Active; growth inhibition (GI) (MCF7): Active; growth inhibition (GI) (T47D): Active |
